Experimental data taken from ChEMBL document CHEMBL1944526, “Diamine and aminoalcohol derivatives active against Trypanosoma brucei” (Bioorg Med Chem Lett, 2012).
Calls of active or inactive are those of the source. No cut-off for these calls is given here.

What was measured:
[1] = Selectivity index, ratio of CC50 for african green monkey Vero cells to EC50 for Trypanosoma brucei rhodesiense EATRO3; assay type: toxicity, cell-based; conditions: read-out: Ratio CC50/EC50
Method in brief: (§1)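 Vero cells were grown in DMEM with 10% heat-inactivated FBS and seeded at 5 × 10^4 cells/ml. They were exposed to 4–35 (units as printed unclear) compound concentrations for 72 h at 37 °C and 5% CO2. CC50 came from Alamar Blue fluorescence (ex 550/em 590 nm). SI = CC50 (Vero) / EC50 (parasite, 72 h Alamar Blue assay).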

[2] = test system: Trypanosoma brucei rhodesiense; experiment: Antitrypanosomal activity against bloodstream form of Trypanosoma brucei rhodesiense EATRO3 after 72 hrs by alamar blue assay; assay type: functional, organism-based; conditions: EATRO3, 72 h
Method in brief: (§2)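 Bloodstream-form parasites were grown in HMI-9 with 20% heat-inactivated FBS at 37 °C and 5% CO2. They were seeded at 2 × 10^3 cells/ml (T. b. rhodesiense EATRO3) or 2 × 10^4 cells/ml (T. b. gambiense ELIANE) and exposed to a compound dilution series for 72 h. Untreated cells with matching DMSO served as controls. Alamar Blue fluorescence was read at ex 550/em 590 nm, and EC50 was derived from it.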

[3] = test system: Trypanosoma brucei gambiense; experiment: Antitrypanosomal activity against bloodstream form of Trypanosoma brucei gambiense ELIANE after 72 hrs by alamar blue assay; assay type: functional, organism-based; method in brief: as §2
[4] = test system: Trypanosoma brucei rhodesiense; experiment: Antitrypanosomal activity against bloodstream form of Trypanosoma brucei rhodesiense EATRO3 assessed as alteration of flagellar pocket at […] after 24 hrs by microscopic analysis; assay type: functional, organism-based
Method in brief: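 Live bloodstream-form T. b. rhodesiense EATRO3, cultured in HMI-9 with 20% heat-inactivated FBS at 37 °C and 5% CO2, were treated for 24 h. Flagellar pocket morphology was imaged with Nomarski optics and compared against untreated parasites.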

[5] = Selectivity index, ratio of CC50 for african green monkey Vero cells to EC50 for Trypanosoma brucei gambiense ELIANE; assay type: toxicity, cell-based; conditions: read-out: Ratio CC50/EC50; method in brief: as §1

Structure (SMILES) | EC50 [2] [nM] | selectivity ratio [1] | other results
N=C(N)c1ccc(OCCCCCOc2ccc(C(=N)N)cc2)cc1 | 3.7 |  | 
CCCCCCCCCCCCCCC(CO)NCCCC (racemic) | 817 |  | 
CCCCCCCCCCCCCCC(CN)NC(=O)OC(C)(C)C (racemic) | 961 | 17 | 
CCCCCCCCCCCCCCC(N)CO (racemic) | > 2500 |  | 
CCCCCCCCCCCCCCC(CNCCCCCC)NC(=O)OC(C)(C)C (racemic) | > 2500 |  | 
CCCCCCCCCCCCCCCCC(CO)NCC (racemic) | 584 | 27.7 | EC50 [3]: 451 nM; Activity [4]: Active; selectivity ratio [5]: 35.9
CCCCCCCCCCCCCCC(O)CN1CCN(C)CC1 (racemic) | 524 | 23.7 | EC50 [3]: 431 nM; Activity [4]: Active; selectivity ratio [5]: 28.8
CCCCCCCCCCCCCCC(N)CNCC(=O)O (racemic) | > 2500 |  | 
CCCCCCCCCCCCCCC(O)CN1CCN(CCCC)CC1 (racemic) | 1780 |  | 
CCCCCCCCCCC(CO)NCC (racemic) | 1090 |  | 
CCCCCCCCCCCCCCC(O)CNC(C)C (racemic) | 436 | 27.1 | EC50 [3]: 329 nM; Activity [4]: Active; selectivity ratio [5]: 35.8
CCCCCCCCCCCCCCC(O)CNCCCCCC (racemic) | > 2500 |  | 

Continued, in another order:

EC50 [2] [nM] | Structure (SMILES) | selectivity ratio [1] | other results
2000 | CCCCCCCCCCCCCCC(O)CN(CC)CC (racemic) | 19.9 | 
> 2500 | CCCCCCCCCCCCCCC(O)CN1CCOCC1 (racemic) |  | 
185 | Cc1ccc(C(=O)Nc2ccc(S(=O)(=O)O)c3cc(S(=O)(=O)O)cc(S(=O)(=O)O)c23)cc1NC(=O)c1cccc(NC(=O)Nc2cccc(C(=O)Nc3cc(C(=O)Nc4ccc(S(=O)(=O)O)c5cc(S(=O)(=O)O)cc(S(=O)(=O)O)c45)ccc3C)c2)c1 [SURAMIN] |  | 
790 | CCCCCCCCCCCCCCC(O)CNC1CCCCC1 (racemic) |  | 
722 | CCCCCCCCCCCCCCC(CO)N(CC)CC (racemic) |  | 
1140 | CCCCCCCCCCCCCCC(CO)NCC (racemic) | 39.1 | 
> 2500 | CCCCCCCCCCCCCCC(CO)NC(=O)CCCC(=O)O (racemic) |  | 
> 2500 | CCCCCCCCCCCCCCC(COCc1ccccc1)NC(=O)CCC(=O)O (racemic) |  | 
> 2500 | CCCCCCCCCCCCCCC(CNC(=O)CCC(=O)O)NC(=O)OC(C)(C)C (racemic) |  | 
704 | CCCCCCCCCCCCCCC(CNCC)NC(=O)OC(C)(C)C (racemic) | 38.8 | 
